Experimental findings from ChEMBL document CHEMBL1240364, “Ex vivo comparison of microbicide efficacies for preventing HIV-1 genomic integration in intraepithelial vaginal cells” (Antimicrob Agents Chemother, 2010) are described below.

In general, IC50 refers to the midpoint of a concentration-inhibition curve. As usually defined, the inhibition is the change of the read-out against control, counted positive when it falls.

Assay [1] relates to Human immunodeficiency virus 1. Nature of the assay: Antiviral activity against HIV1 JRCSF infected in human vaginal intraepithelial cells assessed as viral genomic integration relative to control at 30 uM by singleplex PCR assay. The note with it: Human immunodeficiency virus 1, JRCSF ISOLATE.
Assay [2] concerns Human immunodeficiency virus 1. As to the kind of experiment: Antiviral activity against HIV1 isolate M1 infected in human vaginal intraepithelial cells assessed as decrease in viral genomic integration at 1 uM after 48 hrs by multiplex PCR assay. Format: functional. Also noted: scale not given: the % may be the effect or the level left. Summed up: (§1)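 Vaginal epithelial sheets from two donors, EDTA-isolated and calcium-replenished, were preincubated with compound and then spinoculated with 100 ng/ml Gag p24 of primary mucosal isolate HIV-1M1 for 2 h at 1,200 × g. After 48 h culture, integration was measured by multiplex Alu-LTR/β-actin nested real-time PCR and expressed relative to untreated infection.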

Assay [3] deals with Human immunodeficiency virus 1. Nature of the assay: Antiviral activity against HIV1 JRCSF infected in human vaginal intraepithelial cells assessed as decrease in viral genomic integration at 30 uM by multiplex PCR assay. Format: functional, JRCSF ISOLATE. Also noted: scale not given: the % may be the effect or the level left. Summed up:
(§2)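 EDTA-separated vaginal epithelial sheets, calcium-replenished, pretreated 1 h with a single compound concentration, then spinoculated with 100 ng/ml Gag p24 HIV-1JRCSF (2 h, 1,200 × g) and cultured 48 h at 37°C. Integrated DNA measured by Alu-LTR nested real-time PCR against an ACH-2 standard curve, with β-actin normalization run either in separate wells (singleplex) or in the same wells (multiplex). Quadruplicate PCRs; integration relative to untreated infection.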

Assay [4] concerns Human immunodeficiency virus 1. Nature of the assay: Antiviral activity against HIV1 JRCSF infected in human vaginal epithelium assessed as inhibition of viral genomic integration by titration assay. It counts as functional. The following applies: for IC50: Human immunodeficiency virus 1, JRCSF ISOLATE; for Activity: JRCSF ISOLATE. Summed up: (§3)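 Vaginal epithelial sheets separated from stroma with 5 mM EDTA overnight at 4°C, replenished 1 h with 5 mM CaCl2. Pretreated with compound titrations for 1 h, then spinoculated with 100 ng/ml Gag p24 HIV-1JRCSF for 2 h at 1,200 × g. Sheets washed and cultured 2–3 days at 37°C. Emigrated cells and sheets pooled; Alu-LTR nested real-time PCR run in quadruplicate. Integration expressed relative to untreated infection; IC50 by nonlinear regression.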

Assay [5] concerns Human immunodeficiency virus 1. Nature of the assay: Antiviral activity against HIV1 JRCSF infected in human vaginal intraepithelial cells assessed as decrease in viral genomic integration at 1 uM by singleplex PCR assay. It counts as functional, JRCSF ISOLATE. Also noted: scale not given: the % may be the effect or the level left. Summed up:
as §2

Assay [6] has as its system Human immunodeficiency virus 1. Nature of the assay: Antiviral activity against HIV1 JRCSF infected in human vaginal intraepithelial cells assessed as viral genomic integration relative to control at 1 uM by singleplex PCR assay. The note with it: Human immunodeficiency virus 1, JRCSF ISOLATE.
The subject of assay [7] is Human immunodeficiency virus 1. As to the kind of experiment: Antiviral activity against HIV1 JRCSF infected in human vaginal epithelium leukocytes assessed as inhibition of viral genomic integration by titration assay. Format: functional, cell-based. The following applies: JRCSF ISOLATE. Summed up: as §3
Assay [8] deals with Human immunodeficiency virus 1. As to the kind of experiment: Antiviral activity against HIV1 JRCSF infected in human vaginal epithelium mucosa assessed as decrease viral integration at 10 ng/ml by titration assay. It counts as functional. The following applies: Human immunodeficiency virus 1, JRCSF ISOLATE. Summed up: as §3
For assay [9], the system named is Human immunodeficiency virus 1. As to the kind of experiment: Antiviral activity against HIV1 JRCSF infected in human intraepithelial leukocytes assessed as decrease viral integration at 0.1 ug/ml by titration assay. Format: functional, JRCSF ISOLATE. Also noted: scale not given: the % may be the effect or the level left. Summed up: as §3
Assay [10] deals with Human immunodeficiency virus 1. Nature of the assay: Antiviral activity against HIV1 JRCSF infected in PHA-activated human T cells assessed as inhibition of viral genomic integration by titration assay. It counts as functional, cell-based. The note with it: T-cell. Summed up:
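PBMC from two blood donors activated 2 days with 0.4 μg/ml PHA; 100,000 lymphoblasts per well pretreated in duplicate with a concentration series for 1 h at room temperature, infected with 200 ng/ml Gag p24 HIV-1JRCSF for 2 h, washed, cultured 48 h at 37°C in medium with 50 U/ml IL-2. Integrated DNA measured by Alu-LTR nested real-time PCR; IC50 from nonlinear regression.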

Assay [11] relates to Human immunodeficiency virus 1. As to the kind of experiment: Antiviral activity against HIV1 isolate M1 infected in human vaginal intraepithelial cells assessed as decrease in viral genomic integration at 0.223 uM after 48 hrs by multiplex PCR assay. It counts as functional. Also noted: scale not given: the % may be the effect or the level left. Summed up: as §1
Assay [12] deals with Human immunodeficiency virus 1. As to the kind of experiment: Antiviral activity against HIV1 JRCSF infected in human vaginal intraepithelial cells assessed as decrease in viral genomic integration at 0.223 uM by multiplex PCR assay. Format: functional, JRCSF ISOLATE. Also noted: scale not given: the % may be the effect or the level left. Summed up:
as §2

Assay [13] relates to Human immunodeficiency virus 1. As to the kind of experiment: Antiviral activity against HIV1 JRCSF infected in human intraepithelial leukocytes assessed as decrease viral integration at 0.5 ug/ml by titration assay. Format: functional, JRCSF ISOLATE. Also noted: scale not given: the % may be the effect or the level left. Summed up:
as §3

Assay [14] relates to Human immunodeficiency virus 1. As to the kind of experiment: Antiviral activity against HIV1 JRCSF infected in human vaginal intraepithelial cells assessed as viral genomic integration relative to control at 0.223 uM by singleplex PCR assay. The note with it: Human immunodeficiency virus 1, JRCSF ISOLATE.

`Cc1ccc(-c2ccc3c(c2)C=C(C(=O)Nc2ccc(C[N+](C)(C)C4CCOCC4)cc2)CCC3)cc1.[Cl-]`: the level, % of control at 30 µM in [1] was 10%. Also, the Activity in [2] was under 2%; in assay [3], 8.6%; in [4] it was “Dose-dependent effect”. Besides, the IC50 in [4] worked out at 5.84 nM.
Regarding `[N-]=[N+]=NCc1cccc(C(=O)/C=C(\O)C(=O)O)c1`, in assay [4], the IC50 was determined as 190 nM and the Activity entry was “Dose-dependent effect”. Further, in [5], the Activity is given as 8.4%.
Consider `c1cc(CN2CCCNCCNCCCNCC2)ccc1CN1CCCNCCNCCCNCC1` [PLERIXAFOR], for which the Activity in assay [2] stood at 117%. The level, % of control at 1 µM in assay [6] was 177%.
Take enfuvirtide: the Activity result in assay [7] was “Dose-dependent effect”; in assay [9], 1.92%; in assay [10] (JRCSF ISOLATE) it was “Dose-dependent effect”; in [11] it was under 2%; in assay [12] it was 6%; in [13], 30.4%. In addition, in [8], the inhibition at 0.01 µg/mL is over 80%. Also, the IC50 in assay [10] (Human immunodeficiency virus 1, JRCSF ISOLATE) was 7.57 nM. In addition, the level, % of control at 0.223 µM in [14] was determined as 8%.
